Data set [1] is described as follows: melting temperature; fluorescence melt of hairpins on a sequencing array, two-state fit, raised by 9.35 °C to match UV melts. As to conditions: sodium 0.088 M. The method, boiled down: (§1)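 To match UV melts, fitted temperatures were raised by 9.35 °C. These fits were bootstrapped two-state models that gave melting temperature and folding enthalpy, combined by inverse variance over four replicates. The input was normalised Cy3 fluorescence of library hairpins with annealed Cy3 and quencher oligos on a sequenced MiSeq flow cell, imaged in 50 mM Na-HEPES pH 8.0, 25 mM NaCl in 2.5 °C steps up to 60 °C.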

The nature of data set [2]: folding enthalpy; higher = less favourable; fluorescence melt of hairpins on a sequencing array, two-state fit. As to conditions: sodium 0.088 M. The method, boiled down:
as §1

Regarding GCTTCGCGAAAGCGTTGC ((..(((....)))..)), the Tm in data set [1] worked out at 47.2 °C. Besides, the folding enthalpy in data set [2] is -20.3 kcal/mol.
The corresponding values for GCTTCGCGAAAGCTATGC ((.(.((....)).).)) are 43.5 °C and -13.4 kcal/mol.
As to GCTTCGGGAAACCAAAGC ((((.((....)).)))), the Tm in data set [1] was 41.1 °C. The folding enthalpy in data set [2] was -28.7 kcal/mol.
The corresponding values for GCTTCGGGAAACCGAGGC ((.((((....)))).)) are 53.5 °C and -42.3 kcal/mol.
As to GCTTCGTCGAAAGACAGC (((..(((....)))))), the Tm in data set [1] is 34.5 °C. Besides, the folding enthalpy in data set [2] is -11.5 kcal/mol.
In the same order, the values of GCTTCTGAAAAGAAGC ((((((....)))))) are 60 °C and -31.9 kcal/mol.
On to GCTTCTGGAAACAGAAAC (.(((((....))))).), for which the Tm in data set [1] came out at 32.2 °C. For the same sequence, the folding enthalpy in data set [2] was -17.7 kcal/mol.
For the sequence GCTTGAACGAAAGTTAGC (((..(((....)))))), the Tm in data set [1] was 36.1 °C. For the same sequence, the folding enthalpy in data set [2] was -13.7 kcal/mol.
On to GCTTGCACGAAAGTGAGC (((..(((....)))))), for which the Tm in data set [1] is 44.4 °C. The folding enthalpy in data set [2] was -17.3 kcal/mol.
GCTTGCGAAAGCAACAGC ((((((....)))..))): the Tm in data set [1] is 44.4 °C. Further, the folding enthalpy in data set [2] was -11.4 kcal/mol.
Regarding GCTTGCGAAAGCACAAGC ((((((....)))..))), the Tm in data set [1] stood at 45.3 °C. The folding enthalpy in data set [2] was -16.1 kcal/mol.
The corresponding values for GCTTGCGAAAGCACTAGC ((((((....)))..))) are 33.8 °C and -12.7 kcal/mol.
For GCTTGCGAAAGCAGTAGC ((((((....)))..))), the Tm in data set [1] amounted to 45.7 °C. For the same sequence, the folding enthalpy in data set [2] was -17.8 kcal/mol.
As for GCTTGCGAAAGCATAGC ((((((....))).))), in data set [1], the Tm worked out at 55.3 °C. For the same sequence, the folding enthalpy in data set [2] is -18.9 kcal/mol.
Consider GCTTGCGAAAGCATGAGC ((((((....)))..))), for which, in data set [1], the Tm was 52.6 °C. Further, the folding enthalpy in data set [2] was -22.9 kcal/mol.
In the same order, the values of GCTTGCTCGAAAGAGAGC (((..(((....)))))) are 49.1 °C and -21.3 kcal/mol.
In the same order, the values of GCTTGGACGAAAGTCAGC (((..(((....)))))) are 42.1 °C and -16.7 kcal/mol.
The corresponding values for GCTTGGCGAAAGCAAGGC ((.(.((....)).).)) are 45.6 °C and -14.9 kcal/mol.
With GCTTGGCGAAAGCCATGC ((.((((....)))).)), the Tm in data set [1] came to 65.4 °C. For the same sequence, the folding enthalpy in data set [2] was -27.2 kcal/mol.
For GCTTGGCGAAAGCCCTGC ((..(((....)))..)), the Tm in data set [1] amounted to 40.2 °C. Also, the folding enthalpy in data set [2] was -13.6 kcal/mol.
In the same order, the values of GCTTGGCGAAAGCCGTGC ((..(((....)))..)) are 53.4 °C and -15.3 kcal/mol.
With GCTTGGCGAAAGCGCAGC (((..((....))..))), the Tm in data set [1] stood at 43.5 °C. Besides, the folding enthalpy in data set [2] was -12.8 kcal/mol.
In the same order, the values of GCTTGGCGAAAGCTGAGC (((..((....))..))) are 56.2 °C and -22.3 kcal/mol.
As to GCTTGGGAAACCAAGC ((((((....)))))), the Tm in data set [1] came out at 62.7 °C. Also, the folding enthalpy in data set [2] is -35.7 kcal/mol.
As for GCTTGGGGAAACCTAGGC ((.(.((....)).).)), the Tm in data set [1] came out at 32.3 °C. Also, in data set [2], the folding enthalpy is -23.5 kcal/mol.
Turning to GCTTGGGGAAACTCAGGC ((.((.(....).)).)), in data set [1], the Tm is 36.6 °C. The folding enthalpy in data set [2] is -18.2 kcal/mol.
On to GCTTGTACGAAAGTAAGC (((..(((....)))))), for which the Tm in data set [1] stood at 37.7 °C. Also, the folding enthalpy in data set [2] is -24.9 kcal/mol.
The corresponding values for GCTTGTCCGAAAGGAAGC (((..(((....)))))) are 36.1 °C and -17.7 kcal/mol.
The corresponding values for GCTTGTCGAAAGACCAGC (((.(((....))).))) are 47.9 °C and -26.7 kcal/mol.
The corresponding values for GCTTGTGGAAACACAAAC (.(((((....))))).) are 36.3 °C and -13.8 kcal/mol.
GCTTTACGAAAGTACAGC (((.(((....))).))): the Tm in data set [1] turned out to be 44.8 °C. Besides, the folding enthalpy in data set [2] is -28.6 kcal/mol.
In the same order, the values of GCTTTACGAAAGTATAGC (((.(((....))).))) are 47 °C and -34.1 kcal/mol.
The corresponding values for GCTTTAGGAAACTGAAGC ((((.((....)).)))) are 42.4 °C and -30.1 kcal/mol.
In the same order, the values of GCTTTCACGAAAGTGAGC (((..(((....)))))) are 33.8 °C and -11.2 kcal/mol.
As to GCTTTCGAAAGAACGAGC ((((((....)))..))), the Tm in data set [1] worked out at 28.9 °C. Further, the folding enthalpy in data set [2] was -15.1 kcal/mol.
In the same order, the values of GCTTTCGCGAAAGCGAGC (((..(((....)))))) are 48.9 °C and -10.6 kcal/mol.
In the same order, the values of GCTTTCTCGAAAGAGAGC (((..(((....)))))) are 33 °C and -17.8 kcal/mol.
The corresponding values for GCTTTGCGAAAGCACGGC ((..(((....)))..)) are 41.7 °C and -16.6 kcal/mol.
Consider GCTTTGCGAAAGCAGCGC ((..(((....)))..)), for which the Tm in data set [1] was 48.6 °C. In addition, the folding enthalpy in data set [2] is -16.7 kcal/mol.
In the same order, the values of GCTTTGCGAAAGCCAAGC ((((.((....)).)))) are 52.6 °C and -23 kcal/mol.
With GCTTTGCGAAAGCGATGC ((.(.((....)).).)), the Tm in data set [1] was determined as 46.5 °C. Moreover, the folding enthalpy in data set [2] was -19.2 kcal/mol.
The corresponding values for GCTTTGCGAAAGCGGAGC (((..((....))..))) are 53.6 °C and -17.3 kcal/mol.
On to GCTTTGCGAAAGCGTAGC (((..((....))..))), for which, in data set [1], the Tm came to 37.2 °C. Moreover, the folding enthalpy in data set [2] was -19.6 kcal/mol.
The corresponding values for GCTTTGCGAAAGCTTAGC (((..((....))..))) are 55.2 °C and -16.7 kcal/mol.
As for GCTTTGGGAAACCAAAAC (.(((((....))))).), the Tm in data set [1] is 31.3 °C. Moreover, in data set [2], the folding enthalpy is -19.8 kcal/mol.
The corresponding values for GCTTTTCCGAAAGGAAGC (((..(((....)))))) are 33.7 °C and -10.7 kcal/mol.
For the sequence GCTTTTGCGAAAGCAAGC (((..(((....)))))), the Tm in data set [1] came out at 35 °C. Further, in data set [2], the folding enthalpy is -10.3 kcal/mol.
Regarding GGAAAAGGAAACTTTCCC ((.((((....)))).)), the Tm in data set [1] came to 27.8 °C. Besides, the folding enthalpy in data set [2] was -13.1 kcal/mol.
Turning to GGAAAAGGAAACTTTTTC (.(((((....))))).), in data set [1], the Tm came to 33 °C. In addition, in data set [2], the folding enthalpy was -20.6 kcal/mol.
Turning to GGAAACCGAAAGGTATCC (((.(((....))).))), the Tm in data set [1] came to 48.4 °C. Also, the folding enthalpy in data set [2] was -22.7 kcal/mol.
Regarding GGAAACGAAAGTTATCC ((((((....))).))), the Tm in data set [1] was 31.9 °C. Further, in data set [2], the folding enthalpy is -12.1 kcal/mol.
In the same order, the values of GGAAACGAAAGTTCTCC ((((((....))).))) are 35.8 °C and -16.8 kcal/mol.
Regarding GGAAACGAAAGTTTATCC ((((((....)))..))), the Tm in data set [1] worked out at 25.6 °C. Moreover, the folding enthalpy in data set [2] is -12.3 kcal/mol.
The corresponding values for GGAAACGAAAGTTTTTCC ((((((....)))..))) are 30.6 °C and -10.8 kcal/mol.
The corresponding values for GGAAACGGAAACGTCTCC (((.(((....))).))) are 37.2 °C and -23.6 kcal/mol.
For GGAAAGCGAAAGCTTCC (((.(((....)))))), in data set [1], the Tm amounted to 53.7 °C. In addition, the folding enthalpy in data set [2] was -18.1 kcal/mol.
The corresponding values for GGAAAGGAAACTTTCC ((((((....)))))) are 50 °C and -29.9 kcal/mol.
The corresponding values for GGAAAGGGAAACCCTTCC ((((.((....)).)))) are 40 °C and -23.1 kcal/mol.
Take GGAAATACGAAAGTATCC (((..(((....)))))): the Tm in data set [1] came out at 30.8 °C. Besides, the folding enthalpy in data set [2] is -11.3 kcal/mol.
As to GGAAATGGAAACATCTCC (((.(((....))).))), in data set [1], the Tm came out at 25.1 °C. Besides, in data set [2], the folding enthalpy is -9.93 kcal/mol.
In the same order, the values of GGAAATGGAAACATTTTC (.(((((....))))).) are 38.5 °C and -33.7 kcal/mol.
For GGAAATGGAAACGTTTCC (((((.(....).))))), the Tm in data set [1] worked out at 44.1 °C. For the same sequence, in data set [2], the folding enthalpy is -19.2 kcal/mol.
The corresponding values for GGAACACCGAAAGGTTCC (((..(((....)))))) are 42.2 °C and -18.4 kcal/mol.
In the same order, the values of GGAACAGGAAACTATTCC ((((.((....)).)))) are 24.7 °C and -13.4 kcal/mol.
GGAACCGAAAGGTCATCC ((((((....)))..))): the Tm in data set [1] came to 28.6 °C. The folding enthalpy in data set [2] is -10.8 kcal/mol.
Turning to GGAACCGAAAGGTGATCC ((((((....)))..))), the Tm in data set [1] is 42.8 °C. For the same sequence, the folding enthalpy in data set [2] was -14 kcal/mol.
In the same order, the values of GGAACCGAAAGGTGGTCC ((((((....)))..))) are 35.4 °C and -14.7 kcal/mol.
In the same order, the values of GGAACCGGAAACGGTTTC (.(((((....))))).) are 54.5 °C and -21.3 kcal/mol.
The corresponding values for GGAACGCCGAAAGGCTCC (((..(((....)))))) are 33 °C and -9.39 kcal/mol.
For the sequence GGAACTGAAAAGTTCC ((((((....)))))), the Tm in data set [1] amounted to 56.4 °C. Further, the folding enthalpy in data set [2] was -38.3 kcal/mol.
The corresponding values for GGAACTGGAAACAGCTCC (((.(((....))).))) are 42.5 °C and -28.5 kcal/mol.
The corresponding values for GGAAGCACGAAAGTGTCC (((..(((....)))))) are 31.5 °C and -13.1 kcal/mol.
The corresponding values for GGAAGCGAAAGCTACTCC ((((((....)))..))) are 30.8 °C and -13.3 kcal/mol.

For the origin of these results see the array DNA melting data of Ke et al. (doi:10.1101/2024.01.08.574731).
